Laboratory results published in ChEMBL document CHEMBL3272139, “2,5-Bis(3,4-dimethoxybenzyl)cyclopentylamine, a peripheral dopamine blocking agent” (J Med Chem, 1978).
Activity calls are given as the source filed them.

Legend:
Canis familiaris [1] = experiment: Cardiovascular activity in pentobarbital-anesthesized, morphine-premedicated, atropinized, right femoral artery and vein-cannulated mongrel dog at 95 to 120 umol/kg in presence of haloperidol; assay type: ADME, organism-based, Canis lupus familiaris; conditions: in vivo
Canis familiaris [2] = experiment: Inhibition of norepinephrine-induced blood pressure effects in pentobarbital-anesthesized, morphine-premedicated, atropinized, right femoral artery and vein-cannulated mongrel dog up to 71 umol/kg; assay type: functional, organism-based; conditions: Canis lupus familiaris
Canis familiaris [3] = experiment: Inhibition of N-isopropylnorepinephrine-induced chronotropic effects in pentobarbital-anesthesized, morphine-premedicated, atropinized, right femoral artery and vein-cannulated mongrel dog up to 71 umol/kg; assay type: functional, organism-based; conditions: Canis lupus familiaris
Canis familiaris [4] = experiment: Inhibition of norepinephrine-induced chronotropic effects in pentobarbital-anesthesized, morphine-premedicated, atropinized, right femoral artery and vein-cannulated mongrel dog up to 71 umol/kg; assay type: functional, organism-based; conditions: Canis lupus familiaris
Canis familiaris [5] = experiment: Inhibition of N-isopropylnorepinephrine-induced blood pressure effects in pentobarbital-anesthesized, morphine-premedicated, atropinized, right femoral artery and vein-cannulated mongrel dog up to 71 umol/kg; assay type: functional, organism-based; conditions: Canis lupus familiaris
Canis familiaris [6] = experiment: Inhibition of N-isopropylnorepinephrine-induced inotropic effects in pentobarbital-anesthesized, morphine-premedicated, atropinized, right femoral artery and vein-cannulated mongrel dog up to 71 umol/kg; assay type: functional, organism-based; conditions: Canis lupus familiaris
Canis familiaris [7] = species on record: Canis familiaris; experiment: Reduction in dopamine-induced depressor response in pentobarbital-anesthesized, morphine-premedicated, atropinized, right femoral artery and vein-cannulated mongrel dog assessed as threshold dose required for reduction; assay type: functional, Canis lupus familiaris
Canis familiaris [8] = experiment: Cardiovascular activity in pentobarbital-anesthesized, morphine-premedicated, atropinized, right femoral artery and vein-cannulated mongrel dog assessed as time required for decrease in mean blood pressure at 2.4 umol/kg; assay type: ADME, organism-based, Canis lupus familiaris; conditions: in vivo
Procedure, shortened: (§1)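 Mongrel dogs atropinized (1 mg/kg) and checked for autonomic responsiveness with norepinephrine and N-isopropylnorepinephrine (0.1–0.2 µg/kg each). Drugs were given iv via an indwelling venous catheter in 2 mL 0.9% saline. Blood pressure and heart rate were recorded via an arterial catheter. Threshold dose was read from a linear plot of % fall in mean pressure against log dose.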

Canis familiaris [9] = experiment: Cardiovascular activity in pentobarbital-anesthesized, morphine-premedicated, atropinized, right femoral artery and vein-cannulated mongrel dog assessed as decrease in mean blood pressure at 2.4 umol/kg relative to control; assay type: ADME, organism-based, Canis lupus familiaris; design: scale not given: the % may be the effect or the level left; conditions: in vivo; procedure, shortened: as §1
Canis familiaris [10] = species on record: Canis familiaris; experiment: Reduction in dopamine-induced depressor response in pentobarbital-anesthesized, morphine-premedicated, atropinized, right femoral artery and vein-cannulated mongrel dog; assay type: functional, organism-based; conditions: Canis lupus familiaris
Procedure, shortened: (§2)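 Atropinized mongrel dogs pretreated with phenoxybenzamine, 5 mg/kg, to remove the dopamine pressor action. Depressor response was evoked with dopamine, 3 µg/kg iv. Test drug was given iv in 2 mL saline. ED50 was taken from a linear plot of log dose vs % antagonism of the dopamine depressor effect.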

Canis familiaris [11] = experiment: Cardiovascular activity in pentobarbital-anesthesized, morphine-premedicated, atropinized, right femoral artery and vein-cannulated mongrel dog at 95 to 120 umol/kg in presence of metoclopramide; assay type: ADME, organism-based, Canis lupus familiaris; conditions: in vivo
Canis familiaris [12] = experiment: Cardiovascular activity in pentobarbital-anesthesized, morphine-premedicated, atropinized, right femoral artery and vein-cannulated mongrel dog at 95 to 120 umol/kg; assay type: ADME, organism-based, Canis lupus familiaris; conditions: in vivo
Canis familiaris [13] = experiment: Inhibition of norepinephrine-induced inotropic effects in pentobarbital-anesthesized, morphine-premedicated, atropinized, right femoral artery and vein-cannulated mongrel dog up to 71 umol/kg; assay type: functional, organism-based; conditions: Canis lupus familiaris
Mus musculus [14] = experiment: Potentiation of apomorphine-induced sterotypic climbing in ip dosed Swiss-Webster mouse administered for 7 days; assay type: functional
Canis familiaris [15] = experiment: Reduction in dopamine-induced depressor response in pentobarbital-anesthesized, morphine-premedicated, atropinized, right femoral artery and vein-cannulated mongrel dog assessed as half life of drug action at 6 ug/kg; assay type: functional, organism-based; conditions: Canis lupus familiaris
Procedure, shortened: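 Single atropinized dog given 6 µg/kg test drug iv. Residual blockade was measured every 5 min against a 5 µg/kg dopamine challenge. Half-life came from a linear plot of log residual blockade vs time.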

Canis familiaris [16] = species on record: Canis familiaris; experiment: Reduction in dopamine-induced depressor response in pentobarbital-anesthesized, morphine-premedicated, atropinized, right femoral artery and vein-cannulated mongrel dog in presence of alpha-adrenergic blocker phenoxybenzamine; assay type: functional; conditions: Canis lupus familiaris; procedure, shortened: as §2
Canis familiaris [17] = species on record: Canis familiaris; experiment: Cardiovascular activity in pentobarbital-anesthesized, morphine-premedicated, atropinized, right femoral artery and vein-cannulated mongrel dog assessed as threshold dose required for decrease in mean blood pressure; assay type: ADME, organism-based, Canis lupus familiaris; conditions: in vivo; procedure, shortened: as §1
Canis familiaris [18] = experiment: Cardiovascular activity in pentobarbital-anesthesized, morphine-premedicated, atropinized, right femoral artery and vein-cannulated mongrel dog at 95 to 120 umol/kg in presence of propranolol; assay type: ADME, organism-based, Canis lupus familiaris; conditions: in vivo
Canis familiaris [19] = species on record: Canis familiaris; experiment: Cardiovascular activity in pentobarbital-anesthesized, morphine-premedicated, atropinized, right femoral artery and vein-cannulated mongrel dog assessed as vasodepression; assay type: ADME, organism-based, Canis lupus familiaris; conditions: in vivo; procedure, shortened: as §1
Canis familiaris [20] = species on record: Canis familiaris; experiment: Cardiovascular activity in pentobarbital-anesthesized, morphine-premedicated, atropinized, right femoral artery and vein-cannulated mongrel dog assessed as decrease in systolic pressure; assay type: ADME, organism-based, Canis lupus familiaris; conditions: in vivo; procedure, shortened: as §1
Canis familiaris [21] = experiment: Reduction in dopamine-induced depressor response in pentobarbital-anesthesized, morphine-premedicated, atropinized, right femoral artery and vein-cannulated mongrel dog at 12 to 17 umol/kg in presence of alpha-adrenergic blocker phenoxybenzamine; assay type: functional, organism-based; conditions: Canis lupus familiaris; procedure, shortened: as §2
Canis familiaris [22] = species on record: Canis familiaris; experiment: Cardiovascular activity in pentobarbital-anesthesized, morphine-premedicated, atropinized, right femoral artery and vein-cannulated mongrel dog assessed as decrease in diastolic pressure; assay type: ADME, organism-based, Canis lupus familiaris; conditions: in vivo; procedure, shortened: as §1
Mus musculus [23] = experiment: Potentiation of apomorphine-induced sterotypic climbing in Swiss-Webster mouse at 42.5 to 59.4 umol/kg, ip administered 30 mins prior to apomorphine-challenge measured after 5 mins; assay type: functional, organism-based; conditions: 47.5 to 59.4 umol/kg, in the assay text read “47.5 to 59.4 umol/kg” for “42.5 to 59.4 umol/kg”
Procedure, shortened: (§3)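 Male Swiss–Webster mice (20–30 g) were dosed ip in 0.9% saline. Thirty minutes later they received apomorphine HCl, 1 mg/kg sc. Each mouse was placed in a wire-mesh cage and scored for vertical climbing after about 5 min of exploration, with two scores per animal averaged. Groups had 10 mice, compared with saline controls by two-tailed Student's t test.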

Mus musculus [24] = experiment: Reduction in apomorphine-induced sterotypic climbing in Swiss-Webster mouse at 0.1 mg/kg, ip administered 30 mins prior to apomorphine-challenge measured after 5 mins; assay type: functional, organism-based; design: dose 0.1 mg/kg; procedure, shortened: as §3

Which results are given for `COc1ccc(CC2CCC(Cc3ccc(OC)c(OC)c3)C2N)cc1OC.Cl` (centres undefined)?
Activity (Canis familiaris [1]): Toxic; inhibition (Canis familiaris [2]): inactive; inhibition (Canis familiaris [3]): inactive; inhibition (Canis familiaris [4]): inactive; inhibition (Canis familiaris [5]): inactive; inhibition (Canis familiaris [6]): inactive; Activity (Canis familiaris [7]): 0.7 µmol/kg; Time (Canis familiaris [8]): < 1 min; Activity (Canis familiaris [9]): 10%; Activity (Canis familiaris [10]): Dose-dependent effect; Activity (Canis familiaris [11]): Toxic; Activity (Canis familiaris [12]): Toxic; inhibition (Canis familiaris [13]): inactive; Activity (Mus musculus [14]): 5.94 µmol/kg; T1/2 (Canis familiaris [15]): 18 min; ED50 (Canis familiaris [16]): 4 µmol/kg; Activity (Canis familiaris [17]): 1.2 µmol/kg; Activity (Canis familiaris [18]): Toxic; Activity (Canis familiaris [19]): Toxic; Activity (Canis familiaris [20]): Dose-dependent effect; Activity (Canis familiaris [21]): Active; Activity (Canis familiaris [22]): Dose-dependent effect; Activity (Mus musculus [23]): Active

Which Activity (Mus musculus [24]) does the source give for `O=C(CCCN1CCC(O)(c2ccc(Cl)cc2)CC1)c1ccc(F)cc1` here?
Its Activity is “Active”.
